Source: article PMC6935887 (Journal of Medicinal Chemistry, 2019)
Blank lines part the entries; values can stand above or below the compound they belong to.

Key:
hCCR5 [1] = target: T1, hCCR5 (Homo sapiens, UniProt P51681); test: Tango β-arrestin recruitment assay in U2OS-CCR5 cells; type: cell-based; conditions: for Hill slope (nH): inhibition of CCL3-induced β-arrestin recruitment in U2OS-CCR5; for inhibition at 1 µM: read-out: inhibition at 1 μM (%), β-arrestin recruitment in U2OS-CCR5 by 1 μM compound, in the presence of an EC80 concentration of CCL3, negative = CCL3 stimulation
T1 sequence (P51681 whole entry): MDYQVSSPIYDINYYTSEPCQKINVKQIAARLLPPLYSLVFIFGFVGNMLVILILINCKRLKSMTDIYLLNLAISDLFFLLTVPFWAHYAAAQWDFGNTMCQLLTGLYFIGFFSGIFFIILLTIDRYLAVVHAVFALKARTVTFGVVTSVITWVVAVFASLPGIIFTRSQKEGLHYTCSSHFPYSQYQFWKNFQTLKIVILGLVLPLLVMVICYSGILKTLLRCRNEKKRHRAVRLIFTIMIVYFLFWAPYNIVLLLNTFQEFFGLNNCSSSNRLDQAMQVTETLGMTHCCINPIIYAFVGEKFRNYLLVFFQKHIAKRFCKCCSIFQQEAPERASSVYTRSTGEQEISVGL
Outline: (§1)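 Tango bla U2OS cells (human CCR2b or CCR5) were trypsinized and seeded at 10 000 cells/well in FreeStyle medium. Agonist mode: CCL2 or CCL3 for 16 h, 37 °C, 5% CO2. Antagonist mode: 30 min room-temperature preincubation with increasing compound (≤0.5% DMSO final), then 16 h with EC80 CCL2 (5 nM, CCR2) or CCL3 (14 nM, CCR5). LiveBLAzer-FRET B/G substrate 2 h; excitation 400 nm, 460/535 nm emission ratio.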

CCR2 = conditions: read-out: IC50 in CCR2 calcium flux assay; previously reported activity; cited from earlier work
hCCR2 [2] = target: T2, hCCR2 (Homo sapiens, UniProt P41597); test: [3H]-CCR2-RA-[R] displacement binding assay on U2OS-CCR2b membranes; conditions: for pKi ± SEM: displacement of ∼6 nM [3H]-CCR2-RA-[R] from U2OS cells stably expressing CCR2, 25 °C
T2 sequence (P41597 1-360 isoform P41597-2): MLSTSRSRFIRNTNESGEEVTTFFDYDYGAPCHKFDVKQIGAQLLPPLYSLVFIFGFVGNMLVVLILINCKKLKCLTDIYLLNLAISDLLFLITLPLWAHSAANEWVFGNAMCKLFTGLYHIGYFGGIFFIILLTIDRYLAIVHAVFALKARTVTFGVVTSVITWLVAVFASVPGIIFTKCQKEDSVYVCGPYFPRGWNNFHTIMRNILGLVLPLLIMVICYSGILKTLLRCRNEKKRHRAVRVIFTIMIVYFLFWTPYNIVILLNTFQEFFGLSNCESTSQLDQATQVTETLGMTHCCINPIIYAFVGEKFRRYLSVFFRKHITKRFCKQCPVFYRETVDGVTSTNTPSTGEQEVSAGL
Outline: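 U2OS-CCR2b membranes (15–20 μg protein) were incubated with ~6 nM [3H]-CCR2-RA-[R] and at least 6 competitor concentrations. Buffer: 50 mM Tris-HCl, 5 mM MgCl2, 0.1% CHAPS, pH 7.4. Incubation 2 h at 25 °C. Rapid GF/B filtration, ten washes with ice-cold buffer (0.05% CHAPS), scintillation counting. Mean ± SEM of ≥3 experiments in duplicate.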

hCCR2 [3] = target: T2, hCCR2; test: Tango β-arrestin recruitment assay in U2OS-CCR2 cells; type: cell-based; conditions: inhibition of CCL2-induced β-arrestin recruitment in U2OS-CCR2
Outline: as §1

hCCR2 [4] = target: T2, hCCR2; test: CCL2-stimulated [35S]GTPγS binding assay on U2OS-CCR2 membranes; type: biochemical; conditions: for decrease of basal [35S]GTPγS binding levels: 1 μM compound, in absence of CCL2, 0% = basal activity, 100% = 100 nM CCL2
Outline: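 U2OS-CCR2b cells are grown in McCoy's 5A with 10% FCS, G418, hygromycin and zeocin, switching to dialyzed FCS before harvest. Membranes are prepared by scraping in PBS, homogenizing in ice-cold 50 mM Tris-HCl, 5 mM MgCl2, pH 7.4, ultracentrifuging (31 000 rpm, 20 min, 4 °C) twice, storing at −80 °C and measuring protein by BCA. Values come from nonlinear regression, ≥3 experiments in duplicate.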

hCCR5 [5] = target: T1, hCCR5; test: CCL3-stimulated [35S]GTPγS binding assay on U2OS-CCR5 membranes; type: biochemical; conditions: CCL3 alone, U2OS-CCR5, 25 °C
Outline: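 Membranes from Tango U2OS cells stably expressing human CCR5 (10 μg, with 0.25 mg/mL saponin) were preincubated 30 min at 25 °C with 5 μM GDP and increasing CCL3. Then 0.3 nM [35S]GTPγS was added for 90 min at 25 °C. Stopped with ice-cold Tris/MgCl2, then GF/B filtration. Nonlinear regression.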

[6] = CCL2 alone, [35S]GTPγS binding, U2OS-CCR2, 25 °C

Compound: CC(=O)C1=C(O)C(=O)N(c2ccc(Cl)cc2F)[C@@H]1C1CCCCC1 [CCR2-RA-[R], reference compound]
- Hill slope (nH) (hCCR5 [1]): −2.4

Compound: O=c1c(Cc2cccc(Cl)c2)c(C2CC2)[nH]c2ncnn12 [Compound 6, 6-(3-Chlorobenzyl)-5-cyclopropyl[1,2,4]triazolo[1,5-a]pyrimidin-7(4H)-one]
- IC50 (CCR2): ~20 nM
- pKi ± SEM (hCCR2 [2]): 8.76 ± 0.01

Compound: Cc1nc2[nH]c(C3CC3)c(Cc3cccc(Cl)c3)c(=O)n2n1 [Compound 7, 6-(3-Chlorobenzyl)-5-cyclopropyl-2-methyl[1,2,4]triazolo[1,5-a]pyrimidin-7(4H)-one]
- pKi ± SEM (hCCR2 [2]): 8.46 ± 0.05

Compound: Nc1nc2[nH]c(C3CC3)c(Cc3ccccc3)c(=O)n2n1 [Compound 9, 2-Amino-6-benzyl-5-cyclopropyl[1,2,4]triazolo[1,5-a]pyrimidin-7(4H)-one]
- fold decrease in affinity for CCR2 compared to 8 (hCCR2 [2]): 5 fold

Compound: COc1ccccc1Cc1c(C2CC2)[nH]c2nc(N)nn2c1=O [Compound 12, 2-Amino-5-cyclopropyl-6-(2-methoxybenzyl)[1,2,4]triazolo[1,5-a]pyrimidin-7(4H)-one]
- inhibition at 1 µM (hCCR5 [1]): -20%

Compound: Cc1cccc(Cc2c(C3CC3)[nH]c3nc(N)nn3c2=O)c1 [Compound 13, 2-Amino-5-cyclopropyl-6-(3-methylbenzyl)[1,2,4]triazolo[1,5-a]pyrimidin-7(4H)-one]
- inhibition at 1 µM (hCCR5 [1]): > 60%
- pKi ± SEM (hCCR2 [2]): 8.61 ± 0.03

Compound: Nc1nc2[nH]c(C3CC3)c(Cc3cccc(F)c3)c(=O)n2n1 [Compound 14, 2-Amino-5-cyclopropyl-6-(3-fluorobenzyl)[1,2,4]triazolo[1,5-a]pyrimidin-7(4H)-one]
- inhibition at 1 µM (hCCR5 [1]): < 45%

Compound: COc1cccc(Cc2c(C3CC3)[nH]c3nc(N)nn3c2=O)c1 [Compound 17, 2-Amino-5-cyclopropyl-6-(3-methoxybenzyl)[1,2,4]triazolo[1,5-a]pyrimidin-7(4H)-one]
- inhibition at 1 µM (hCCR5 [1]): -27%
- pKi ± SEM (hCCR2 [2]): 7.89 ± 0.07

Compound: Cc1ccc(Cc2c(C3CC3)[nH]c3nc(N)nn3c2=O)cc1 [Compound 19, 2-Amino-5-cyclopropyl-6-(4-methylbenzyl)[1,2,4]triazolo[1,5-a]pyrimidin-7(4H)-one]
- inhibition at 1 µM (hCCR5 [1]): -57%
- Ki (hCCR2 [2]): 3 nM
- pKi ± SEM (hCCR2 [2]): 8.46 ± 0.03

Compound: COc1ccc(Cc2c(C3CC3)[nH]c3nc(N)nn3c2=O)cc1 [Compound 23, 2-Amino-5-cyclopropyl-6-(4-methoxybenzyl)[1,2,4]triazolo[1,5-a]pyrimidin-7(4H)-one]
- inhibition at 1 µM (hCCR5 [1]): -28%

Compound: Cc1[nH]c2nc(N)nn2c(=O)c1Cc1cccc(Cl)c1 [Compound 24, 2-Amino-6-(3-chlorobenzyl)-5-methyl[1,2,4]triazolo[1,5-a]pyrimidin-7(4H)-one]
- inhibition at 1 µM (hCCR5 [1]): -35%

Compound: CCCCCCc1[nH]c2nc(N)nn2c(=O)c1Cc1cccc(Cl)c1 [Compound 32, 2-Amino-6-(3-chlorobenzyl)-5-hexyl[1,2,4]triazolo[1,5-a]pyrimidin-7(4H)-one]
- inhibition at 1 µM (hCCR5 [1]): -63%

Compound: Nc1nc2[nH]c(-c3ccccc3)c(Cc3cccc(Cl)c3)c(=O)n2n1 [Compound 34, 2-Amino-6-(3-chlorobenzyl)-5-phenyl[1,2,4]triazolo[1,5-a]pyrimidin-7(4H)-one]
- inhibition at 1 µM (hCCR5 [1]): -41%
- fold decrease in affinity for CCR2 compared to 8 (hCCR2 [2]): 20 fold

Compound: Cc1ccc(-c2[nH]c3nc(N)nn3c(=O)c2Cc2cccc(Cl)c2)cc1 [Compound 35, 2-Amino-6-(3-chlorobenzyl)-5-(p-tolyl)[1,2,4]triazolo[1,5-a]pyrimidin-7(4H)-one]
- inhibition at 1 µM (hCCR5 [1]): -13%
- fold decrease in affinity for CCR2 compared to 8 (hCCR2 [2]): 122 fold

Compound: Nc1nc2[nH]c(CCc3ccccc3)c(Cc3cccc(Cl)c3)c(=O)n2n1 [Compound 36, 2-Amino-6-(3-chlorobenzyl)-5-phenethyl[1,2,4]triazolo[1,5-a]pyrimidin-7(4H)-one]
- inhibition at 1 µM (hCCR5 [1]): -42%
- fold decrease in affinity for CCR2 compared to 8 (hCCR2 [2]): 40 fold

Compound: CCL2: human recombinant chemokine, endogenous agonist of CCR2
- EC50 (hCCR2 [4]; [6]): 8 nM
- Emax ± SEM (%) (hCCR2 [4]; [6]): 107 ± 2%
- pEC50 ± SEM (hCCR2 [4]; [6]): 8.10 ± 0.06

Compound: CCL3: human recombinant chemokine, endogenous agonist of CCR5
- pEC50 of β-arrestin recruitment (hCCR5 [1]; agonist, U2OS-CCR5): 8.3 ± 0.08
- pEC80 of β-arrestin recruitment (hCCR5 [1]; agonist, U2OS-CCR5): 7.9 ± 0.08
- EC50 (hCCR5 [1]; read-out: EC50 of β-arrestin recruitment, agonist, U2OS-CCR5): 6 nM
- EC50 (hCCR5 [5]): 4 nM
- Emax ± SEM (%) (hCCR5 [5]): 108 ± 2%
- pEC50 ± SEM (hCCR5 [5]): 8.42 ± 0.06

Further lines, results first:

- pKi ± SEM (hCCR2 [2]): 8.39 ± 0.03
Compound: Nc1nc2[nH]c(C3CC3)c(Cc3ccc(F)cc3)c(=O)n2n1 [Compound 20, 2-Amino-5-cyclopropyl-6-(4-fluorobenzyl)[1,2,4]triazolo[1,5-a]pyrimidin-7(4H)-one]

- pKi ± SEM (hCCR2 [2]): 8.74 ± 0.05
Compound: Nc1nc2[nH]c(C3CC3)c(Cc3ccc(Cl)cc3)c(=O)n2n1 [Compound 21, 2-Amino-6-(4-chlorobenzyl)-5-cyclopropyl[1,2,4]triazolo[1,5-a]pyrimidin-7(4H)-one]

- inhibition at 1 µM (hCCR5 [1]): > 60%
- Ki (hCCR2 [2]): ~4 nM
Compound: CCCc1[nH]c2nc(N)nn2c(=O)c1Cc1cccc(Cl)c1 [Compound 26, 2-Amino-6-(3-chlorobenzyl)-5-propyl[1,2,4]triazolo[1,5-a]pyrimidin-7(4H)-one]

- fold increase in CCR5 potency compared to 8 (hCCR5 [1]): 2 fold
Compound: CC(C)c1[nH]c2nc(N)nn2c(=O)c1Cc1cccc(Cl)c1 [Compound 27, 2-Amino-6-(3-chlorobenzyl)-5-isopropyl[1,2,4]triazolo[1,5-a]pyrimidin-7(4H)-one]

- inhibition at 1 µM (hCCR5 [1]): > 60%
- Ki (hCCR2 [2]): 2 nM
Compound: CCCCc1[nH]c2nc(N)nn2c(=O)c1Cc1cccc(Cl)c1 [Compound 28, 2-Amino-5-butyl-6-(3-chlorobenzyl)[1,2,4]triazolo[1,5-a]pyrimidin-7(4H)-one]

- pKi ± SEM (hCCR2 [2]): 8.14 ± 0.03
Compound: CCCCCc1[nH]c2nc(N)nn2c(=O)c1Cc1cccc(Cl)c1 [Compound 30, 2-Amino-6-(3-chlorobenzyl)-5-pentyl[1,2,4]triazolo[1,5-a]pyrimidin-7(4H)-one]

- fold increased affinity for CCR2 compared to 30 (hCCR2 [2]): 4.5 fold
Compound: Nc1nc2[nH]c(C3CCCC3)c(Cc3cccc(Cl)c3)c(=O)n2n1 [Compound 31, 2-Amino-6-(3-chlorobenzyl)-5-cyclopentyl[1,2,4]triazolo[1,5-a]pyrimidin-7(4H)-one]

- fold increase in CCR5 potency compared to 37 (hCCR5 [1]): ~2 fold
Compound: CC(C)c1[nH]c2nc(N)nn2c(=O)c1Cc1ccc(Cl)c(Cl)c1 [Compound 38, 2-Amino-6-(3,4-dichlorobenzyl)-5-isopropyl[1,2,4]triazolo[1,5-a]pyrimidin-7(4H)-one]

- Hill slope (nH) (hCCR2 [3]): −2.5
- decrease of basal [35S]GTPγS binding levels (hCCR2 [4]): 7–8%
- Hill slope (nH) (hCCR5 [1]): −3.7
Compound: CC(C)c1[nH]c2nc(N)nn2c(=O)c1Cc1cccc(Cl)c1Cl [Compound 39, 2-Amino-6-(2,3-dichlorobenzyl)-5-isopropyl[1,2,4]triazolo[1,5-a]pyrimidin-7(4H)-one]

- inhibition at 1 µM (hCCR5 [1]): ≤ 70%
Compound: CC(C)c1[nH]c2nc(N)nn2c(=O)c1Cc1cc(Br)cc(Br)c1 [Compound 42, 2-Amino-6-(3,5-dibromobenzyl)-5-isopropyl[1,2,4]triazolo[1,5-a]pyrimidin 7(4H)-one]

- Hill slope (nH) (hCCR2 [3]): −3.4
- decrease of basal [35S]GTPγS binding levels (hCCR2 [4]): 7–8%
- Hill slope (nH) (hCCR5 [1]): −4.4
Compound: CC(C)c1[nH]c2nc(N)nn2c(=O)c1Cc1ccc(Cl)c(Br)c1 [Compound 43, 2-Amino-6-(3-bromo-4-chloro-benzyl)-5-isopropyl[1,2,4]triazolo[1,5-a]pyrimidin-7(4H)-one]

- Hill slope (nH) (hCCR5 [1]): −1.1
Compound: Cc1ccc(-c2ccc3c(c2)C=C(C(=O)Nc2ccc(C[N+](C)(C)C4CCOCC4)cc2)CCC3)cc1.[Cl-] [TAK-779, reference compound]
